Bioassay records deposited in PubChem BioAssay by several laboratories.
HNF4A DNA FP: change in binding of human HNF4 alpha to DNA. activity change, % at 10 µM. HNF4a-FITC DNA binding, fluorescence polarization, 1 h. AID 1224865. P41235. 0.3% of 360,000 active; in the data active = activity change above about 30%, passing the limit was not always enough
Target sequence (P41235 whole entry, looked up): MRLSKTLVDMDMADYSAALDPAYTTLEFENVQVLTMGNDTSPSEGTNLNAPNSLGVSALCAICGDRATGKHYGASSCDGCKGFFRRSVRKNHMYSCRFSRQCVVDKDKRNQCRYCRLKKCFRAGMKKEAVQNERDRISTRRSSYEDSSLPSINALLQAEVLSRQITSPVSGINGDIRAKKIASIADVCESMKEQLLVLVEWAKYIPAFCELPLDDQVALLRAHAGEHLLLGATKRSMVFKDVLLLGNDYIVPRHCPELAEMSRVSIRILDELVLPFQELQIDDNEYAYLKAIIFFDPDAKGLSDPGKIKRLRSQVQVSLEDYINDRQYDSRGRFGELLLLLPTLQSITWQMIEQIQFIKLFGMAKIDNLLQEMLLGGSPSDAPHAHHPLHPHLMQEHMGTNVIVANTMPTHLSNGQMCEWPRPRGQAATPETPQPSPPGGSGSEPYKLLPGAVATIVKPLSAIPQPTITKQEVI
Myeloid diff 2: compounds promoting myeloid differentiation | calls only at 10 µM | 1% of 360,000 active | ER-HoxA9 myeloid progenitors, lysozyme-GFP differentiation, flow cytometry;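 active = normalized GFP-positive differentiation at or above the plate's own cutoff, the solvent-only control mean plus 3 SD; inconclusive = no clear call, values can overlap the other calls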;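 note: cells exposed to compound for four days before flow analysis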
Granule exo inh: lytic granule exocytosis inhibition; 0.66% of 360,000 active; inhibition, % at 10 µM; TALL-104 LAMP-1 surface exposure, flow cytometry; cells stimulated with thapsigargin and PMA; AID 651702;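 active = inhibition above about 55%, limit read from the data; inconclusive = no clear call, values can overlap the other calls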
CSN inh: blocks human CSN-mediated cullin deneddylation | Q92905 | Purified CSN, SCF-Nedd8-OG deneddylation, fluorescence polarization | inhibition, % at 12.5 µM | 0.38% of 360,000 active;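 active = pattern-corrected inhibition above about 35%, with an unprinted fluorescence ratio check between 0.5 and 1.5, limit read from the data, passing the limit was not always enough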
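Schedule: reaction 90 min, room temperature / Assay system: HEK293T-derived human Csn5 enzyme / Input: Csn5 at 0.24 nM final / Measure: inhibition of Csn5 cleavage, % / Control set: substrate-only high control, full reaction low control / Technique: fluorescence polarization of the substrate / Buffer or medium: Tris/NaCl/DTT buffer, pH 7.5 / Reagent: SCFSkp2-Nedd8OG substrate at 10 nM final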
Myeloid diff CP1: promotes myeloid progenitor differentiation. shares compounds with Myeloid diff 2. ER-HoxA9 myeloid progenitors, GFP/Mac1 double-positive flow. calls only. 2% of 2,300 active. AID 651706;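 active = share of green or green-and-red cells above 9 and 9% in run 1 or 4 and 3% in run 2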
GFP autofluor: compound fluorescence in myeloid differentiation counter-screen. shares compounds with Myeloid diff 2. ER-HoxA9 myeloid progenitors, no estrogen, GFP autofluorescence flow cytometry; vehicle wells 0%, positive control 100%. fluorescence response, % (test concentration not listed). 7.4% of 2,300 active. AID 651707;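 active = over 5% cells positive for green fluorescent reporter, or over 2% positive for both it and APC stain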
Exocytosis CP01: blocks lytic granule exocytosis. shares compounds with Granule exo inh. TALL-104 cells, LAMP-1 externalization, flow cytometry; stimulated with PMA plus thapsigargin. inhibition, % at 10 µM. 11% of 1,500 active. AID 651954; in the data active = inhibition above about 60%
CSN5 deneddyl: validation of inhibitors of human CSN-mediated cullin deneddylation; 62% of 540 active; shares compounds with CSN inh; inhibition, % at 16.6 µM; Csn5 deneddylation of SCF-Nedd8OG, fluorescence polarization, 90 min; in the data active = inhibition above about 50%
MMP-2 counter: MMP-2 (human) inhibition, counter-screen for CSN hits; shares compounds with CSN inh; recombinant MMP-2, FRET substrate fluorescence, 60 min; inhibition, % at 16.6 µM; 33% of 540 active;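 active = corrected plate-normalized z-score of 5 or more, or -5 or less, or inhibition of 15% or more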
Thrombin cntr: counter-screen for CSN deneddylation inhibitors: bovine thrombin inhibition; inhibition, % at 16.6 µM; AID 720656; bovine thrombin cleavage of Ub4-pepOG, fluorescence polarization; 49% of 540 active; shares compounds with CSN inh;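 active = inhibition at or above a set limit, with a fluorescence interference ratio between 0.5 and a set maximum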
Hits are given with their value; – = inactive; ? = inconclusive; · = no result given; + = active, no number. The list is not random: actives were taken first. Their share in the collection is about 2.2%.

SMILES | HNF4A DNA FP | Myeloid diff 2 | Granule exo inh | CSN inh | Exocytosis CP01 | others
COc1ccc(CN2Cc3cc(-c4ccc(OC)cc4)ccc3-n3nncc3C2)cc1 | – | – | – | – | ·
CCC(C)C1N=C(c2ccccc2)c2cc(Cl)ccc2N(CC(=O)NCc2ccco2)C1=O (stereo not drawn) | – | – | – | – | ·
O=C1NC(=O)N(c2ccc(F)cc2)C(=O)/C1=C/c1ccc(N2CCOCC2)cc1 | – | – | – | – | ·
CC(=NNC(=S)N1CC2CCC(CC2)C1)c1nccs1 | – | ? | – | – | ·
COc1ccc(Cn2c(N)c(C(=O)NCc3ccco3)c3nc4ccccc4nc32)cc1 | – | + | 59 | – | –
CCCCCCCSc1cc(OC)c(CCNC)cc1OC | – | – | 85 | – | –
OCC1CO1 (stereo not drawn) | – | – | – | – | ·
Cc1cccc(C)c1-n1nnnc1C(CCc1ccccc1)N1CCC(n2c(=O)[nH]c3ccccc32)CC1 (stereo not drawn) | – | – | 91 | – | 95
Cc1cc(C)cc(N2C(=O)/C(=C\c3ccc(N4CCN(C)CC4)o3)C(=O)NC2=S)c1 | – | – | – | 76 | · | CSN5 deneddyl=103;MMP-2 counter=-48;Thrombin cntr=–
CCOC(=O)[C@]12Cc3cc(C)ccc3[C@H]1N(C1CCCCC1)C(=O)c1cc(OC)ccc12 | – | ? | 84 | – | –
O=C1NC(=O)N(Cc2ccc(F)cc2)C(=O)/C1=C\c1ccc(N2CCCC2)cc1 | – | + | – | 38 | · | Myeloid diff CP1=–;GFP autofluor=–;CSN5 deneddyl=98;MMP-2 counter=–;Thrombin cntr=–
C=CCN1CCc2cccc3c2[C@H]1Cc1ccc(O)c(O)c1-3 | – | – | 84 | – | –
CCOc1cccc(N2C(=O)/C(=C/c3ccco3)C(=O)NC2=S)c1 | – | – | – | 39 | · | MMP-2 counter=34;Thrombin cntr=–
O=C1NC(=O)N(c2ccc3c(c2)OCO3)C(=O)/C1=C/c1ccc(N2CCCCC2)o1 | – | – | – | – | ·
CCOc1cccc(CNCCc2c(C)[nH]c3ccc(OC(F)(F)F)cc23)c1O | – | ? | 78 | – | 83
CCC(C)N1C(=O)NC(=O)C2(Cc3c(ccc4ccccc34)N(C)C2)C1=O (stereo not drawn) | – | – | 60 | – | –
CCCCCCC(=O)N/N=C/c1c(O)n(C(C)CC)c(=S)[nH]c1=O (stereo not drawn) | – | – | – | – | · | Myeloid diff CP1=–;GFP autofluor=–
CCOC(=O)c1c(NC(=O)C(c2ccccc2)c2ccccc2)sc2c1C1CCN2CC1 | – | – | – | – | ·
Cc1ccccc1C1=NCC(=O)N(CC(=O)NCc2ccco2)c2sc3c(c21)CCCC3 | – | – | – | – | · | Myeloid diff CP1=–;GFP autofluor=–
Nc1cccc(SC2CC(=O)N(c3ccc(Cl)cc3C(=O)c3ccccc3)C2=O)c1 (stereo not drawn) | – | – | – | – | ·
O=C(CCC(=O)N1CC2C[C@@H](C1)Cn1c2cccc1=O)NCCc1ccccc1F | – | – | – | – | · | Myeloid diff CP1=–;GFP autofluor=–
OC(c1ccccc1)(c1ccccc1)c1ccncc1 | – | + | – | – | · | Myeloid diff CP1=–;GFP autofluor=–
O=C1NCN(c2ccccc2)C12CCN(C(c1cccs1)c1nnnn1Cc1ccccc1)CC2 (stereo not drawn) | – | – | – | – | ·
O=c1[nH]c(=O)n(CCc2ccccc2)c(O)c1C=NCCN1CCNCC1 | – | – | – | – | ·
O=C1NC(=O)N(Cc2ccccc2)C(=O)/C1=C/C=C/c1ccco1 | 42 | – | ? | 121 | · | Myeloid diff CP1=–;GFP autofluor=–;CSN5 deneddyl=71;MMP-2 counter=–;Thrombin cntr=22
SMILES | HNF4A DNA FP | Myeloid diff 2 | Granule exo inh | CSN inh | Exocytosis CP01 | others
O=C1NC(=S)N(c2ccccc2)C(=O)/C1=C/c1ccco1 | – | – | – | 53 | · | MMP-2 counter=46;Thrombin cntr=–
OCC(Cl)CCl (stereo not drawn) | – | – | – | – | ·
CCOC(=O)[C@]12Cc3ccccc3[C@H]1N(C)C(=O)c1cc(OC)ccc12 | – | – | – | – | ·
CC(C)(C)C(=O)N1Cc2cc(N3CCOCC3)ccc2-n2nncc2C1 | – | – | – | – | ·
Nc1nc(N)c2cnnn2n1 | – | – | – | – | ·
COc1ccc(-n2c(/C=C/c3ccc(O)c(OC)c3)nc3ccccc3c2=O)cc1 | – | + | 58 | – | –
CCCCCCC(=O)N/N=C/c1c(O)n(C2CC2)c(=S)[nH]c1=O | – | – | – | – | ·
COc1ccc(N2C(=O)/C(=C/c3cccs3)C(=O)NC2=S)cc1 | – | – | – | – | ·
COc1ccc(-n2c(/C=C/c3ccc(O)cc3)nc3ccccc3c2=O)cc1 | – | – | – | – | ·
COC(=O)C1=C(c2cccc(OCc3ccccc3)c2)C[C@@H]2CC[C@H]1N2C(=O)NCCOc1ccc(OC)cc1 | – | – | – | – | ·
O=C1c2ccccc2-n2nnc(-c3ccccc3)c2C2c3ccccc3CCN12 (stereo not drawn) | – | – | – | – | ·
O=C(/C=C/c1ccccc1)c1c(O)n(CCc2ccccc2)c(=O)[nH]c1=O | – | + | – | – | · | Myeloid diff CP1=–;GFP autofluor=–
CCOC(=O)c1c(NC(=O)c2c(N)n(CCCOC)c3nc4ccccc4nc23)sc2c1CCCC2 | – | – | – | – | · | Myeloid diff CP1=–;GFP autofluor=–
COC(=O)C1=C(c2cccc(OCc3ccccc3)c2)C[C@@H]2CC[C@H]1N2C(=O)NCCCOC(C)C | – | – | 98 | – | –
COc1ccc(Br)cc1CNCCc1ccc2c(c1)OCO2 | – | – | 59 | – | –
Nc1c(C(=O)NCc2ccco2)c2nc3ccccc3nc2n1Cc1ccccc1 | – | – | – | – | ·
CCOc1ccc(N2C(=O)CC(=O)NC2=O)cc1 | – | – | – | – | ·
CCOC(=O)[C@]12Cc3cc(OC)ccc3[C@H]1N(C1CCCCC1)C(=O)c1cc(OC)ccc12 | – | ? | 64 | – | –
CCOc1ccc(N)cc1 | – | – | 101 | – | –
COc1ccc(CNCCc2ccc3c(c2)OCO3)cc1Br | – | – | – | – | ·
COOCC1(C(=O)OC)C[C@H](c2ccc(OC)cc2)N(Cc2ccccc2OC)[C@@H]1c1ccccc1C (stereo partly drawn) | – | – | – | – | ·
COc1cccc(N2C(=O)/C(=C/c3ccc(C)o3)C(=O)NC2=S)c1 | – | – | – | 37 | · | CSN5 deneddyl=88;MMP-2 counter=32;Thrombin cntr=26
O=C(NC1CCCCC1)N1Cc2cc(-c3ccccc3)ccc2-n2nncc2C1 | – | – | – | – | ·
